Assay results published in ChEMBL document CHEMBL4433221, “Novel Sustainable-by-Design HDAC Inhibitors for the Treatment of Alzheimer's Disease” (ACS Med Chem Lett, 2019).
pIC50: −log10 of the molar value. The source made the active and inactive calls. The calls are words filed in the database; no cut-off is given here.

Tests used:
N9 = assay: Immunomodulatory activity in mouse N9 cells assessed as reduction in LPS-induced iNOS expression at 5 to 25 uM incubated for 24 hrs by Western blot analysis; format: functional, cell-based
Summary of the method: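 N9 mouse microglial cells stimulated with LPS (100 ng/mL) and treated at 5 and 25 μM. iNOS and MRC1 levels were read by Western blot with GAPDH as loading control. Densitometry is expressed as percentage of LPS-only cells, as mean ± SE of three independent experiments.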

[1] = biological target: T1, Histone deacetylase 11 (Homo sapiens) (UniProt Q96DB2); assay: Inhibition of human recombinant HDAC11 using fluorogenic trifluoroacetyl lysine as substrate at 10 uM by fluorescence method
T1 sequence (whole entry): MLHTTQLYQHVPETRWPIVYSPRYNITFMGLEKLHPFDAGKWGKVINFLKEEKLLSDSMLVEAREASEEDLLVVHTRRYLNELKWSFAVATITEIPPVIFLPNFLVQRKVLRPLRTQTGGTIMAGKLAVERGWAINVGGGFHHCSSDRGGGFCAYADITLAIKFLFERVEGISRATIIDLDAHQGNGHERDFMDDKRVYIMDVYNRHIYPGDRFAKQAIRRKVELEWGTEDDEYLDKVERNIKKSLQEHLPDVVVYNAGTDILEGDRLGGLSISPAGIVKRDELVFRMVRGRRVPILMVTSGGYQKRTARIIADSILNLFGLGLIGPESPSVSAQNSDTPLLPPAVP
Summary of the method: (§1)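 Selectivity profile across HDAC isoforms 1–11 at a single concentration of 10 μM, run in duplicate.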

[2] = biological target: T2, Histone deacetylase 8 (Homo sapiens) (UniProt Q9BY41); assay: Inhibition of human recombinant HDAC8 using fluorogenic peptide p53 residues 379-382 (RHK(Ac)K(Ac)AMC) as residues at 10 uM by fluorescence method; summary of the method: as §1
T2 sequence (whole entry): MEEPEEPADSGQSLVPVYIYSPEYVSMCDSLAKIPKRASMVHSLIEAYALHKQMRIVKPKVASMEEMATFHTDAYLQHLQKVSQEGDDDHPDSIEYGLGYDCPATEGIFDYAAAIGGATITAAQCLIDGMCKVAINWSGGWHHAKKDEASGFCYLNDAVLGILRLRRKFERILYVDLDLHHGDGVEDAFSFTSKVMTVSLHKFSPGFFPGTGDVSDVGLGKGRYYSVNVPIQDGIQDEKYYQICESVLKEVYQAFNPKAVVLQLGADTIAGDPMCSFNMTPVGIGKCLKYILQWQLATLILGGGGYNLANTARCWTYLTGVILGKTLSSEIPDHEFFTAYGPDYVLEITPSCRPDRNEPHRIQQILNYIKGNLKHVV

[3] = biological target: Histone deacetylase 3 (Homo sapiens) (UniProt O15379); assay: Inhibition of human recombinant HDAC3 using fluorogenic peptide p53 residues 379-382 (RHKK(Ac)AMC) as residues at 10 uM by fluorescence method; summary of the method: as §1
Chain of Histone deacetylase 3 (Homo sapiens) (O15379 whole entry, the tested form may be a part): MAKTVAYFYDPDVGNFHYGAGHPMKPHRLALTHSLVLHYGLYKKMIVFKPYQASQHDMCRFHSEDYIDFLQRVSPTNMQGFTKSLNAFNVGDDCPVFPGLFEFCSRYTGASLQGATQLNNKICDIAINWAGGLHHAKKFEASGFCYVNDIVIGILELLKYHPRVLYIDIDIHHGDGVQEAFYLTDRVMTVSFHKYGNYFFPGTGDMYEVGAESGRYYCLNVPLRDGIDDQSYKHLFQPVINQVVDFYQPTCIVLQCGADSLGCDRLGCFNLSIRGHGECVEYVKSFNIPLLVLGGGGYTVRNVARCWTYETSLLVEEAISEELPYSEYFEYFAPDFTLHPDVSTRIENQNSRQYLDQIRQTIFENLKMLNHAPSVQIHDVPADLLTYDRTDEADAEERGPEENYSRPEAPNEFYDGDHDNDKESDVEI

[4] = biological target: T3, Protein deacetylase HDAC6 (Homo sapiens, UniProt Q9UBN7); assay: Inhibition of human recombinant HDAC6 using ZMAL (Z-(Ac)Lys-AMC fluorogenic substrate incubated for 90 mins by fluorescence method
T3 sequence (Q9UBN7 whole entry): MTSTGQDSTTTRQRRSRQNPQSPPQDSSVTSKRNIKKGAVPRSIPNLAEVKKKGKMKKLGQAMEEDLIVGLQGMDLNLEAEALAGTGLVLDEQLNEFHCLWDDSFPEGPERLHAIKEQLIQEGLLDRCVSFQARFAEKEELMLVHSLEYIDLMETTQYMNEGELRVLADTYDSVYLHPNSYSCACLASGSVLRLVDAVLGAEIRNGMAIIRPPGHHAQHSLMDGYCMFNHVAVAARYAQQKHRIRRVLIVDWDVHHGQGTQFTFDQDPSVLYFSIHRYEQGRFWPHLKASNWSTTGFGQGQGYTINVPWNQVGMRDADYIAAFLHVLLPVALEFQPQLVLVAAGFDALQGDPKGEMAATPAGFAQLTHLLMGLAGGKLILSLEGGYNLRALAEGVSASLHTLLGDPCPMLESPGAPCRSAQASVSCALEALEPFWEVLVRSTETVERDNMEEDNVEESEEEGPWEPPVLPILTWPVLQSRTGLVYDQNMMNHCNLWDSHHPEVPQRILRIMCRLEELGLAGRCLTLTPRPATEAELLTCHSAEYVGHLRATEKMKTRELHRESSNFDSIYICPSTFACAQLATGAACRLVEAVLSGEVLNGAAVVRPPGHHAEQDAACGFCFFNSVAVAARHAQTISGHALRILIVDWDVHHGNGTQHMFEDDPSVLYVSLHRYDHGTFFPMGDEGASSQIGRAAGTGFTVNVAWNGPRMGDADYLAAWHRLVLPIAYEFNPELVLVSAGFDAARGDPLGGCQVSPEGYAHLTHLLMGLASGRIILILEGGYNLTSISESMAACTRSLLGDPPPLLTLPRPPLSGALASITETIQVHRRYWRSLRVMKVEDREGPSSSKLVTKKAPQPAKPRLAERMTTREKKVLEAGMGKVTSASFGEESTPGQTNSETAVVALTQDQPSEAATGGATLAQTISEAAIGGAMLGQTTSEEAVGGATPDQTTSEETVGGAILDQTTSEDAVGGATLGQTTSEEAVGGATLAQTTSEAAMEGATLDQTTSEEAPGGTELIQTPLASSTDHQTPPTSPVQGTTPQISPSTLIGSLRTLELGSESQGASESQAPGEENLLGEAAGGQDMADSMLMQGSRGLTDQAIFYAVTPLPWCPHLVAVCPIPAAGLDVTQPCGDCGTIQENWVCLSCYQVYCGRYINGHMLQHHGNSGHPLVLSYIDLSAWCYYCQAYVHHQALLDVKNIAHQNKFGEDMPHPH

inhibition [1]	inhibition [2]	inhibition [3]	pIC50 [4]	Structure (SMILES)	Activity (N9)
inactive	inactive	inactive	6.72	COc1cccc(CCCCCCCC(=O)NO)c1	Active
inactive	inactive	inactive	6.67	COC(=O)c1c(CCCCCCCC(=O)NO)cccc1OC	Active
